Assay results taken from PubChem BioAssay AID540348 (Broad Institute, 2011).
Calls of active or inactive are those of the source.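 The calls were made as follows: active = inhibitors whose fitted half-maximal dose is at most ten times the top tested dose; inconclusive = flat curve with 30 to 70% inhibition, or a poor fit; inactive = the rest.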

Assays:
[1] = tested on: SK-MEL-5 TRPM1 promoter luciferase reporter, 24 h; assay: TRPM1 reporter luminescence decrease in melanoma cells – SK-MEL-5 cells, luciferase, dry powder samples, MITF project, dose response (AID 540348)
In short: (§1)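 Material: SK-MEL-5 melanoma cells with stable TRPM1 promoter–luciferase reporter / Compound: dry-powder compound dose series / Timing: cells plated day before, 24 h compound exposure, 37 °C / Detection: Steady-Glo luminescence after 5 min at room temperature, 0.5 s per well / Medium: DMEM lacking phenol red, supplemented with 10% iFBS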

[2] = as above; settings: SK-MEL-5 TRPM1 promoter luciferase reporter, 24 h; at 35 µM (top of the series)
In short: as §1

Question: Which AC50 [1] does the source give for CC1CCCCC1NC(=O)/C(C#N)=C/C=C/c1ccccc1[N+](=O)[O-] (centres undefined) here?
Answer: 7.3 µM

Question: With O=C(Cn1ncc(Cl)c(Cl)c1=O)N1CCc2ccccc21 as the molecule, how does the AC50 [1] read?
Answer: 4.69 µM

Question: Which activity change, negative = inhibition [2] does the source give for Cc1ccc(C(O)(c2ccc(C)c(C)c2)C2CN3CCC2CC3)cc1C (centres undefined) here?
Answer: -51% (inactive)

Question: With O=c1c(Cl)c2oc3ccccc3nc-2c2ccccc12 as the molecule, how does the AC50 [1] read?
Answer: 6.17 µM

Question: For CN(C)CCCNC(=O)/C(=C\c1ccc(-c2ccc(Br)cc2)o1)NC(=O)c1ccccc1, which AC50 [1] is on record?
Answer: 12.2 µM

Question: With CCN1CCN(C2=C(NS(=O)(=O)c3ccc(Br)cc3)C(=O)c3ccccc3C2=O)CC1 as the molecule, how does the AC50 [1] read?
Answer: 2.09 µM

Question: Which activity change, negative = inhibition [2] does the source give for CCN1CCCC1CNC(=O)c1ccc2c(c1)NC(=O)/C(=C\c1ccc(C)cc1)S2 (centres undefined) here?
Answer: -106% (inactive)

Question: For COc1ccc(S(=O)(=O)N(C(C)=O)c2ccc(OC(C)=O)c3ccccc23)cc1[N+](=O)[O-], which AC50 [1] is on record?
Answer: 2.87 µM

Question: Which AC50 [1] does the source give for COc1cc2c(cc1OC)C(c1ccccc1)N(C(=O)CCl)CC2 (centres undefined) here?
Answer: 5.19 µM

Question: Which activity change, negative = inhibition [2] does the source give for CC1CN(C(=O)CCC(=O)NCCCN2CCC(Cc3ccccc3)CC2)c2cc(Cl)ccc2O1 (centres undefined) here?
Answer: -105% (inactive)

Question: With CC(C)C(CCNC1CCN(C)CC1)c1ccc(Cl)cc1 (centres undefined) as the molecule, how does the AC50 [1] read?
Answer: 10.6 µM

Question: Which AC50 [1] does the source give for Cc1nc2ccccc2n1/N=C/c1ccc([N+](=O)[O-])s1 here?
Answer: 2.88 µM

Question: For CC1=NNC(=O)/C1=C\c1cn(-c2ccccc2)nc1-c1ccc(F)cc1, which activity change, negative = inhibition [2] is on record?
Answer: -106% (inactive)

Question: Which AC50 [1] does the source give for O=C(Nc1ccc(-c2nc3ncccc3o2)cc1)c1ccc([N+](=O)[O-])o1 here?
Answer: 8.55 µM

Question: With O=C(CNc1cccc2ccccc12)N/N=C/c1ccc([N+](=O)[O-])o1 as the molecule, how does the AC50 [1] read?
Answer: 2.42 µM

Question: Which activity change, negative = inhibition [2] does the source give for Cc1[nH]c2ccccc2c1C(=O)CCl here?
Answer: -106% (inactive)

Question: Which AC50 [1] does the source give for O=C(Nc1ccc(N2CCN(C(=O)c3ccccc3)CC2)cc1)c1ccc([N+](=O)[O-])o1 here?
Answer: 9.85 µM

Question: Which activity change, negative = inhibition [2] does the source give for N=c1n(CCN2CCCC2)c2ccccc2n1CC(O)c1ccc(Cl)c(Cl)c1 (centres undefined) here?
Answer: -109% (inactive)

Question: For Cc1ccc(C(=O)N/N=C/c2ccc([N+](=O)[O-])s2)cc1, which AC50 [1] is on record?
Answer: 5.75 µM

Question: With C=CCNC1=C(Cl)C(=O)c2ccccc2C1=O as the molecule, how does the AC50 [1] read?
Answer: 0.905 µM

Question: Which AC50 [1] does the source give for CC1(C)CC(NC(=O)c2ccc(Cl)c(S(=O)(=O)N(Cc3ccccc3)c3ccccc3)c2)CC(C)(C)N1 here?
Answer: 6.34 µM

Question: For Cc1oc(-c2ccc(Cl)cc2)nc1CN1CCC(C(=O)NCCCN2CCCC(C)C2)CC1 (centres undefined), which activity change, negative = inhibition [2] is on record?
Answer: -104% (inactive)

Question: Which AC50 [1] does the source give for O=C(COc1ccccc1)N/N=C/c1ccc([N+](=O)[O-])o1 here?
Answer: 2.6 µM

Question: Which AC50 [1] does the source give for Cc1cc(C(C)(C)C)cc(C)c1Cn1c2[n+](c3ccc(C(F)(F)F)cc31)CCCCC2 here?
Answer: 9.42 µM

Question: Which AC50 [1] does the source give for CC1CCN(CC(CS(=O)(=O)c2ccc([N+](=O)[O-])cc2)N2CCC(C)CC2)CC1 (centres undefined) here?
Answer: 5.58 µM

Question: For CCN(CC)CCNC(=O)c1c(C)n(-c2ccccc2)c2cc(Br)c(OC)cc12, which activity change, negative = inhibition [2] is on record?
Answer: -94.1% (inactive)

Question: With CCN1c2ccccc2NC2N=C(OC)C(c3ccccc3)C21 (centres undefined) as the molecule, how does the AC50 [1] read?
Answer: 0.808 µM

Question: Which AC50 [1] does the source give for Cc1ccc(C(C)C)c(OCc2nn(CC(=O)c3ccc(Cl)cc3)c3[n+]2CCCCC3)c1 here?
Answer: 13.8 µM

Question: For COc1cc(/C=N/NC(N)=O)c(Br)cc1OCC(=O)Nc1ccccc1C, which AC50 [1] is on record?
Answer: 17.7 µM
